Results: ChEMBL document CHEMBL2177098, “Synthesis and evaluation of novel ¹⁸F labeled 2-pyridinylbenzoxazole and 2-pyridinylbenzothiazole derivatives as ligands for positron emission tomography (PET) imaging of β-amyloid plaques” (J Med Chem, 2012)

Legend:
[1] = n-Octanol-PBS buffer partition coefficient, log D of the compound at 1.5 MBq after 3 mins at pH 7.4; type: physicochemical
Procedure, shortened: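 The tracer was partitioned between n-octanol and PBS by vortexing for 3 min at room temperature, then centrifuged for 5 min at 3000 rpm. Samples of the octanol (50 μL) and aqueous (500 μL) layers were counted. log D is the log of the octanol/PBS counts-per-gram ratio. The octanol layer was repartitioned until values were consistent. Measured in triplicate and repeated three times.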

Blood [2] = assay: Drug uptake in ICR mouse blood at 370 kBq/100 ul, iv at 10 mins by gamma-counting analysis; type: ADME, organism-based; details: in vivo
Procedure, shortened: (§1)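 Male ICR mice (5 weeks, about 20 g) got 18F tracer in saline (370 KBq per 100 μL) via tail vein; n = 5 per time point, killed at 2, 10, 30, 60 min. Organs weighed and γ-counted; percent dose per gram wet tissue from comparison with diluted injectate aliquots.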

Brain [3] = assay: Ratio of drug uptake in brain at 2 mins to drug uptake in brain at 60 mins in ICR mouse at 370 KBq/100 ul, iv; type: ADME, organism-based; details: in vivo
Procedure, shortened: (§2)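 Normal male ICR mice (5 weeks, about 20 g) received the ¹⁸F tracer in saline (370 KBq per 100 μL) by tail-vein injection. Groups of n = 5 were killed at 2, 10, 30 and 60 min. Organs were removed, weighed and γ-counted against diluted aliquots of the injectate, giving % dose per gram. Stomach and intestine were expressed per organ. The brain ratio is 2 min/60 min uptake. Values are mean ± SD.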

Stomach [4] = assay: Drug uptake in ICR mouse stomach assessed per organ at 370 kBq/100 ul, iv at 30 mins by gamma-counting analysis; type: ADME, organism-based; details: in vivo, 0.5 h
Procedure, shortened: (§3)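 Male ICR mice (5 weeks, about 20 g) got 18F tracer in saline (370 KBq per 100 μL) via tail vein; n = 5 per time point, killed at 2, 10, 30, 60 min. Organs removed and γ-counted against diluted injectate; expressed as % injected dose per organ.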

Brain [5] = assay: Drug uptake in ICR mouse brain at 370 kBq/100 ul, iv at 10 mins by gamma-counting analysis; type: ADME, organism-based; details: in vivo; procedure, shortened: as §1
Bone [6] = assay: Drug uptake in ICR mouse bone at 370 kBq/100 ul, iv at 60 mins by gamma-counting analysis; type: ADME, organism-based, Bone element; details: in vivo, 1 h; procedure, shortened: as §1
Kidney [7] = assay: Drug uptake in ICR mouse kidney at 370 kBq/100 ul, iv at 60 mins by gamma-counting analysis; type: ADME, organism-based; details: in vivo, 1 h; procedure, shortened: as §1
Blood [8] = assay: Drug uptake in ICR mouse blood at 370 kBq/100 ul, iv at 60 mins by gamma-counting analysis; type: ADME, organism-based; details: in vivo, 1 h; procedure, shortened: as §1
Brain [9] = assay: Drug uptake in ICR mouse brain at 370 kBq/100 ul, iv at 2 mins by gamma-counting analysis; type: ADME, organism-based; details: in vivo; procedure, shortened: as §1
Brain [10] = assay: Drug uptake in ICR mouse brain at 370 kBq/100 ul, iv at 30 mins by gamma-counting analysis; type: ADME, organism-based; details: in vivo, 0.5 h; procedure, shortened: as §1
Blood [11] = assay: Drug uptake in ICR mouse blood at 370 kBq/100 ul, iv at 30 mins by gamma-counting analysis; type: ADME, organism-based; details: in vivo, 0.5 h; procedure, shortened: as §1
Kidney [12] = assay: Drug uptake in ICR mouse kidney at 370 kBq/100 ul, iv at 10 mins by gamma-counting analysis; type: ADME, organism-based; details: in vivo; procedure, shortened: as §1
Heart [13] = assay: Drug uptake in ICR mouse heart at 370 kBq/100 ul, iv at 60 mins by gamma-counting analysis; type: ADME, organism-based; details: in vivo, 1 h; procedure, shortened: as §1
Liver [14] = assay: Drug uptake in ICR mouse liver at 370 kBq/100 ul, iv at 30 mins by gamma-counting analysis; type: ADME, organism-based; details: in vivo, 0.5 h; procedure, shortened: as §1
Lung [15] = assay: Drug uptake in ICR mouse lung at 370 kBq/100 ul, iv at 60 mins by gamma-counting analysis; type: ADME, organism-based; details: in vivo, 1 h; procedure, shortened: as §1
Bone [16] = assay: Drug uptake in ICR mouse bone at 370 kBq/100 ul, iv at 10 mins by gamma-counting analysis; type: ADME, organism-based, Bone element; details: in vivo; procedure, shortened: as §1
Stomach [17] = assay: Drug uptake in ICR mouse stomach assessed per organ at 370 kBq/100 ul, iv at 10 mins by gamma-counting analysis; type: ADME, organism-based; details: in vivo; procedure, shortened: as §3
Intestine [18] = assay: Drug uptake in ICR mouse intestine assessed per organ at 370 kBq/100 ul, iv at 30 mins by gamma-counting analysis; type: ADME, organism-based; details: in vivo, 0.5 h; procedure, shortened: as §3
Intestine [19] = assay: Drug uptake in ICR mouse intestine assessed per organ at 370 kBq/100 ul, iv at 10 mins by gamma-counting analysis; type: ADME, organism-based; details: in vivo; procedure, shortened: as §3
Spleen [20] = assay: Drug uptake in ICR mouse spleen at 370 kBq/100 ul, iv at 60 mins by gamma-counting analysis; type: ADME, organism-based; details: in vivo, 1 h; procedure, shortened: as §1
Liver [21] = assay: Drug uptake in ICR mouse liver at 370 kBq/100 ul, iv at 10 mins by gamma-counting analysis; type: ADME, organism-based; details: in vivo; procedure, shortened: as §1
Spleen [22] = assay: Drug uptake in ICR mouse spleen at 370 kBq/100 ul, iv at 10 mins by gamma-counting analysis; type: ADME, organism-based; details: in vivo; procedure, shortened: as §1
Brain [23] = assay: Drug uptake in wild type C57BL6 mouse brain at 370 KBq/100 ul after 1 hr by autoradiographic analysis; type: ADME, tissue-based; details: in vitro
Procedure, shortened: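 Paraffin brain sections from 12-month-old male control C57BL6 mice were deparaffinized through xylene and graded ethanol, then held in PBS (0.2 M, pH 7.4) for 30 min. They were incubated with the ¹⁸F tracer (370 KBq per 100 μL) for 1 h at room temperature. Sections were washed in 40% EtOH, rinsed with water for 1 min, dried, and exposed to a phosphor plate for 2 h. The same sections were then stained with thioflavin S.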

Kidney [24] = assay: Drug uptake in ICR mouse kidney at 370 kBq/100 ul, iv at 30 mins by gamma-counting analysis; type: ADME, organism-based; details: in vivo, 0.5 h; procedure, shortened: as §1
Intestine [25] = assay: Drug uptake in ICR mouse intestine assessed per organ at 370 kBq/100 ul, iv at 60 mins by gamma-counting analysis; type: ADME, organism-based; details: in vivo, 1 h; procedure, shortened: as §3
Spleen [26] = assay: Drug uptake in ICR mouse spleen at 370 kBq/100 ul, iv at 2 mins by gamma-counting analysis; type: ADME, organism-based; details: in vivo; procedure, shortened: as §1
Lung [27] = assay: Drug uptake in ICR mouse lung at 370 kBq/100 ul, iv at 10 mins by gamma-counting analysis; type: ADME, organism-based; details: in vivo; procedure, shortened: as §1
Bone [28] = assay: Drug uptake in ICR mouse bone at 370 kBq/100 ul, iv at 2 mins by gamma-counting analysis; type: ADME, organism-based, Bone element; details: in vivo; procedure, shortened: as §1
Heart [29] = assay: Drug uptake in ICR mouse heart at 370 kBq/100 ul, iv at 2 mins by gamma-counting analysis; type: ADME, organism-based; details: in vivo; procedure, shortened: as §1
Liver [30] = assay: Drug uptake in ICR mouse liver at 370 kBq/100 ul, iv at 60 mins by gamma-counting analysis; type: ADME, organism-based; details: in vivo, 1 h; procedure, shortened: as §1
Kidney [31] = assay: Drug uptake in ICR mouse kidney at 370 kBq/100 ul, iv at 2 mins by gamma-counting analysis; type: ADME, organism-based; details: in vivo; procedure, shortened: as §1
Blood [32] = assay: Drug uptake in ICR mouse blood at 370 kBq/100 ul, iv at 2 mins by gamma-counting analysis; type: ADME, organism-based; details: in vivo; procedure, shortened: as §1
Heart [33] = assay: Drug uptake in ICR mouse heart at 370 kBq/100 ul, iv at 10 mins by gamma-counting analysis; type: ADME, organism-based; details: in vivo; procedure, shortened: as §1
Brain [34] = assay: Drug uptake in ICR mouse brain at 370 kBq/100 ul, iv at 60 mins by gamma-counting analysis; type: ADME, organism-based; details: in vivo, 1 h; procedure, shortened: as §1
Lung [35] = assay: Drug uptake in ICR mouse lung at 370 kBq/100 ul, iv at 30 mins by gamma-counting analysis; type: ADME, organism-based; details: in vivo, 0.5 h; procedure, shortened: as §1
[36] = Displacement of [125I]-IMPY from amyloid beta (1 to 42) fibrils after 2 hrs by gamma-counting analysis
Procedure, shortened: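 Competition binding with aggregated Aβ1-42 fibrils and [125I]IMPY (60000−100000 cpm/100 μL) in 0.05% BSA (1 mL total); inhibitors 10⁻⁴−10^−8.5 M in ethanol. Incubated 37 °C for 2 h, then GF/B vacuum filtration with PBS (0.02 M, pH 7.4) washes and γ counting. Three repeats; IC50 converted to Ki by Cheng−Prusoff.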

Heart [37] = assay: Drug uptake in ICR mouse heart at 370 kBq/100 ul, iv at 30 mins by gamma-counting analysis; type: ADME, organism-based; details: in vivo, 0.5 h; procedure, shortened: as §1
Intestine [38] = assay: Drug uptake in ICR mouse intestine assessed per organ at 370 kBq/100 ul, iv at 2 mins by gamma-counting analysis; type: ADME, organism-based; details: in vivo; procedure, shortened: as §3
Spleen [39] = assay: Drug uptake in ICR mouse spleen at 370 kBq/100 ul, iv at 30 mins by gamma-counting analysis; type: ADME, organism-based; details: in vivo, 0.5 h; procedure, shortened: as §1
Stomach [40] = assay: Drug uptake in ICR mouse stomach assessed per organ at 370 kBq/100 ul, iv at 60 mins by gamma-counting analysis; type: ADME, organism-based; details: in vivo, 1 h; procedure, shortened: as §2
Brain [41] = assay: Drug uptake in healthy human brain at 370 KBq/100 ul after 1 hr by autoradiographic analysis; type: ADME, tissue-based; details: in vitro
Lung [42] = assay: Drug uptake in ICR mouse lung at 370 kBq/100 ul, iv at 2 mins by gamma-counting analysis; type: ADME, organism-based; details: in vivo; procedure, shortened: as §1
Liver [43] = assay: Drug uptake in ICR mouse liver at 370 kBq/100 ul, iv at 2 mins by gamma-counting analysis; type: ADME, organism-based; details: in vivo; procedure, shortened: as §1
Stomach [44] = assay: Drug uptake in ICR mouse stomach assessed per organ at 370 kBq/100 ul, iv at 2 mins by gamma-counting analysis; type: ADME, organism-based; details: in vivo; procedure, shortened: as §3
Bone [45] = assay: Drug uptake in ICR mouse bone at 370 kBq/100 ul, iv at 30 mins by gamma-counting analysis; type: ADME, organism-based, Bone element; details: in vivo, 0.5 h; procedure, shortened: as §1

logD at 0.05 h [1]: 3.59
Drug uptake (Blood [2]): 3.94 % ID/g
Ratio (Brain [3]): 2.78
Drug uptake (Stomach [4]): 4.63 %ID
Drug uptake (Brain [5]): 4.54 % ID/g
Drug uptake (Bone [6]): 6.7 % ID/g
Drug uptake (Kidney [7]): 3.45 % ID/g
Drug uptake (Blood [8]): 4.45 % ID/g
Drug uptake (Brain [9]): 7.87 % ID/g
Drug uptake (Brain [10]): 3.38 % ID/g
Drug uptake (Blood [11]): 4.45 % ID/g
Drug uptake (Kidney [12]): 4.42 % ID/g
Drug uptake (Heart [13]): 3.7 % ID/g
Drug uptake (Liver [14]): 4.28 % ID/g
Drug uptake (Lung [15]): 2.72 % ID/g
Drug uptake (Bone [16]): 2.43 % ID/g
Drug uptake (Stomach [17]): 5.61 %ID
Drug uptake (Intestine [18]): 25.23 %ID
Drug uptake (Intestine [19]): 11.15 %ID
Drug uptake (Spleen [20]): 2.86 % ID/g
Drug uptake (Liver [21]): 5.94 % ID/g
Drug uptake (Spleen [22]): 3.29 % ID/g
Drug uptake (Brain [23]): Not Active
Drug uptake (Kidney [24]): 3.62 % ID/g
Drug uptake (Intestine [25]): 19 %ID
Drug uptake (Spleen [26]): 4.52 % ID/g
Drug uptake (Lung [27]): 3.02 % ID/g
Drug uptake (Bone [28]): 2.04 % ID/g
Drug uptake (Heart [29]): 5.59 % ID/g
Drug uptake (Liver [30]): 3.06 % ID/g
Drug uptake (Kidney [31]): 9.57 % ID/g
Drug uptake (Blood [32]): 4.31 % ID/g
Drug uptake (Heart [33]): 3.11 % ID/g
Drug uptake (Brain [34]): 2.83 % ID/g
Drug uptake (Lung [35]): 3.57 % ID/g
Ki [36]: 0.0101 µM
Drug uptake (Heart [37]): 3.33 % ID/g
Drug uptake (Intestine [38]): 12.06 %ID
Drug uptake (Spleen [39]): 2.87 % ID/g
Drug uptake (Stomach [40]): 3.67 %ID
Drug uptake (Brain [41]): Not Active
Drug uptake (Lung [42]): 5.85 % ID/g
Drug uptake (Liver [43]): 10.4 % ID/g
Drug uptake (Stomach [44]): 3.61 %ID
Drug uptake (Bone [45]): 3.77 % ID/g
Structure (SMILES): CNc1ccc(-c2nc3ccc(OCC[18F])cc3s2)cn1
